Columns and labels:
[1] = molecular target: T1, 5-hydroxytryptamine receptor 1A (Rattus norvegicus, UniProt P19327); test: Inhibitory activity against 5-hydroxytryptamine 1A receptor in rats, using [3H]8-OH-DPAT as radioligand
T1 sequence (P19327 whole entry): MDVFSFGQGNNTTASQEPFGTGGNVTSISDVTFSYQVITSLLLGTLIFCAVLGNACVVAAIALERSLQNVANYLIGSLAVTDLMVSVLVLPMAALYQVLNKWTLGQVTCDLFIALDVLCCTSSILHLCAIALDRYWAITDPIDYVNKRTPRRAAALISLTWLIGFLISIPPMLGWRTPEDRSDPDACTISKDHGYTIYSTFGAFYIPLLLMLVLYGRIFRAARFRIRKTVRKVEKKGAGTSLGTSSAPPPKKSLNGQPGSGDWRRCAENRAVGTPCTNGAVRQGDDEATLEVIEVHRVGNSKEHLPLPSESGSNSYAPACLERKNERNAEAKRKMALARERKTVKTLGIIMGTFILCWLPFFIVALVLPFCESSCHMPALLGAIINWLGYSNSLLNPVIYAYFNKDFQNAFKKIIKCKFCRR
Procedure, shortened: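 Rat whole-brain membranes (minus brainstem and cerebellum) in 50 mM Tris pH 8.0 with 120 mM NaCl, 4 mM CaCl2, 4 mM MgCl2 and 10 μM pargyline. Rapid filtration, then scintillation counting. Nonspecific binding defined with 10 μM 5-HT. IC50 by semi-log plot and linear regression.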

D(2) dopamine receptor = D(2) dopamine receptor (Rattus norvegicus, UniProt P61169); test: Inhibitory activity against Dopamine receptor D2 in rats using [3H]spiperone as radioligand
Sequence of D(2) dopamine receptor (P61169 whole entry): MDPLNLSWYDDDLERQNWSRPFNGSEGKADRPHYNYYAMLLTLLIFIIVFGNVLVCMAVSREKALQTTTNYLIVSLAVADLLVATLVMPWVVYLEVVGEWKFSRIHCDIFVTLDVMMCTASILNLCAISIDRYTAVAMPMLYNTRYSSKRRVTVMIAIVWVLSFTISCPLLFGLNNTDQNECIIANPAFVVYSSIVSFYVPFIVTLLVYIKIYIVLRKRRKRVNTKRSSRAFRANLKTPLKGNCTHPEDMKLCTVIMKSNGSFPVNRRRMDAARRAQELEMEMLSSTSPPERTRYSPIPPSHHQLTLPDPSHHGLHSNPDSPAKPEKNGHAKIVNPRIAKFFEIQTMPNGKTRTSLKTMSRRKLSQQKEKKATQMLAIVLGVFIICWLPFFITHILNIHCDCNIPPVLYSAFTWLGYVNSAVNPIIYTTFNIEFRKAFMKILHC
Procedure, shortened: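 Rat striatal membranes in 50 mM potassium phosphate buffer pH 7.4 were incubated with 0.5 nM [3H]spiperone for 10 min at 37 °C. Specific binding was defined with 10 μM 6,7-ADTN.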

Rattus norvegicus [2] = test: Effect evaluated in vivo on 5-HTP accumulation in limbic system at a dose 3.1 umol/kg (p.o.); assay type: functional
Procedure, shortened: (§1)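 Oral dosing in male Sprague-Dawley rats (200–300 g) pretreated with reserpine 5 mg/kg sc 18 h before. After decarboxylase inhibition with NSD 1015, brain 5-HTP or dopa accumulation (HPLC-electrochemical detection) indexed 5-HT synthesis, DA synthesis (limbic) or NE synthesis (hemispheres, mainly cortex).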

Rattus norvegicus [3] = test: Effect evaluated in vivo on 5-HTP accumulation in limbic system at a dose 3.1 umol/kg (s.c.); assay type: functional
Procedure, shortened: (§2)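 Male Sprague-Dawley rats (200–300 g) were pretreated with reserpine 5 mg/kg sc 18 h before. Test compound was given sc at 5 mL/kg in neutral solution. 5-HT synthesis rate was indexed by […] 5-HTP accumulation after decarboxylase inhibition with NSD 1015, measured by HPLC-electrochemical detection. Dose-response used 4–6 dose levels, n = 4.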

Rattus norvegicus [4] = test: Effect evaluated in vivo on 5-HTP accumulation in limbic system at a dose 50 umol/kg (p.o.); assay type: functional; procedure, shortened: as §1
Rattus norvegicus [5] = test: Effect evaluated in vivo on 5-HTP accumulation in rats limbic system at a dose 50 umol/kg (s.c.); assay type: functional; procedure, shortened: as §2
Rattus norvegicus [6] = test: Effect evaluated in vivo on 5-HTP accumulation in NE-rich hemispheres at a 0.78 dose uM/kg(sc); assay type: functional
Procedure, shortened: (§3)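 Male Sprague-Dawley rats (200–300 g) were pretreated with reserpine 5 mg/kg sc 18 h beforehand. Test drug was given at neutral pH, 5 mL/kg. Aromatic amino acid decarboxylase was blocked with NSD 1015. 5-HTP in the dissected brain region was assayed by HPLC with electrochemical detection.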

Rattus norvegicus [7] = test: Effect evaluated in vivo on 5-HTP accumulation in NE-rich hemispheres at a 0.80 dose uM/kg(po); assay type: functional; procedure, shortened: as §3
Rattus norvegicus [8] = test: Effect evaluated in vivo on 5-HTP accumulation in corpus striatum at a dose 12.5 umol/kg (p.o.); assay type: functional; procedure, shortened: as §3
Rattus norvegicus [9] = test: Effect evaluated in vivo on 5-HTP accumulation in corpus striatum at a dose 12.5 umol/kg (s.c.); assay type: functional; procedure, shortened: as §3
Rattus norvegicus [10] = test: Effect evaluated in vivo on 5-HTP accumulation in corpus striatum at a dose 3.1 umol/kg (p.o.); assay type: functional; procedure, shortened: as §3
Rattus norvegicus [11] = test: Effect evaluated in vivo on 5-HTP accumulation in corpus striatum at a dose 3.1 umol/kg (s.c.); assay type: functional; procedure, shortened: as §3
Rattus norvegicus [12] = test: Effect evaluated in vivo on 5-HTP accumulation in corpus striatum at a dose 50 umol/kg (p.o.); assay type: functional; procedure, shortened: as §3
Rattus norvegicus [13] = test: Effect evaluated in vivo on 5-HTP accumulation in corpus striatum after perioral administration; assay type: functional; procedure, shortened: as §3
Rattus norvegicus [14] = test: Effect evaluated in vivo on 5-HTP accumulation in limbic system after perioral administration; assay type: functional; procedure, shortened: as §3
Rattus norvegicus [15] = test: Effect evaluated in vivo on 5-HTP accumulation in limbic system after subcutaneous administration; assay type: functional; conditions: sc; procedure, shortened: as §3
Rattus norvegicus [16] = test: Effect evaluated in vivo on 5-HTP accumulation synthesis in NE-rich hemispheres after perioral administration; assay type: functional; procedure, shortened: as §1
Rattus norvegicus [17] = test: Effect evaluated in vivo on NE synthesis in NE-rich hemispheres after subcutaneous administration; assay type: functional; conditions: sc
Procedure, shortened: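 Rats pretreated with reserpine 5 mg/kg sc 18 h before received test compound sc at 5 mL/kg in neutral solution. After decarboxylase inhibition with NSD 1015, dopa accumulation in hemispheres (mainly cortex) was measured by HPLC-electrochemical detection as an index of NE synthesis. Dose-response used 4–6 dose levels, n = 4.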

Rattus norvegicus [18] = test: Effect evaluated in vivo on 5-HTP accumulation in limbic system at a dose 0.78 umol/kg (s.c.); assay type: functional; procedure, shortened: as §3
Rattus norvegicus [19] = test: Effect evaluated in vivo on 5-HTP accumulation in limbic system at a dose 0.80 umol/kg (p.o.); assay type: functional; procedure, shortened: as §1
Rattus norvegicus [20] = test: Effect evaluated in vivo on 5-HTP accumulation in limbic system at a dose 12.5 umol/kg (p.o.); assay type: functional; procedure, shortened: as §1
Rattus norvegicus [21] = test: Effect evaluated in vivo on 5-HTP accumulation in limbic system at a dose 12.5 umol/kg (s.c.); assay type: functional; procedure, shortened: as §2
Rattus norvegicus [22] = test: Effect evaluated in vivo on 5-HTP accumulation in NE-rich hemispheres at a 12.5 dose uM/kg(po); assay type: functional; procedure, shortened: as §3
Rattus norvegicus [23] = test: Effect evaluated in vivo on 5-HTP accumulation in NE-rich hemispheres at a 12.5 dose uM/kg(sc); assay type: functional; procedure, shortened: as §3
Rattus norvegicus [24] = test: Effect evaluated in vivo on 5-HTP accumulation in NE-rich hemispheres at a 3.1 dose uM/kg(po); assay type: functional; procedure, shortened: as §3
Rattus norvegicus [25] = test: Effect evaluated in vivo on 5-HTP accumulation in NE-rich hemispheres at a 3.1 dose uM/kg(sc); assay type: functional; procedure, shortened: as §3
Rattus norvegicus [26] = test: Effect evaluated in vivo on 5-HTP accumulation in NE-rich hemispheres at a 50 dose uM/kg(po); assay type: functional; procedure, shortened: as §3
Rattus norvegicus [27] = test: Effect evaluated in vivo on 5-HTP accumulation in NE-rich hemispheres at a 50 dose uM/kg(sc); assay type: functional; procedure, shortened: as §3
Rattus norvegicus [28] = test: Effect evaluated in vivo on 5-HTP accumulation in corpus striatum after subcutaneous administration; assay type: functional; conditions: sc; procedure, shortened: as §3
Rattus norvegicus [29] = test: Effect evaluated in vivo on 5-HTP accumulation in corpus striatum at a dose 0.78 umol/kg (s.c.); assay type: functional; procedure, shortened: as §3
Rattus norvegicus [30] = test: Effect evaluated in vivo on 5-HTP accumulation in corpus striatum at a dose 0.80 umol/kg (p.o.); assay type: functional; procedure, shortened: as §3
Rattus norvegicus [31] = test: The compound was tested in vivo for locomotor activity in rats at 50 umol/kg after perioral administration; assay type: functional
Procedure, shortened: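 Reserpine-pretreated rats (5 mg/kg sc, 18 h before) received test compound orally. Photocell motility counts were accumulated over 30 min, and gross behaviour, including 5-HT syndrome, was observed.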

Rattus norvegicus [32] = test: The compound was tested in vivo for locomotor activity in rats at 50 umol/kg after subcutaneous administration; assay type: functional
Procedure, shortened: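 Male Sprague-Dawley rats received reserpine 5 mg/kg sc in the neck 18 h before testing. Test compound was given sc in the neck (n = 4). Rats were placed singly in photocell motility meters immediately after dosing, and counts were accumulated over 30 min (tests 9 a.m.–1 p.m.). Gross behaviour, including 5-HT syndrome, was observed throughout.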

Rattus norvegicus [33] = test: Effect evaluated in vivo on 5-HTP accumulation in limbic system at a dose 50 umol/kg (s.c.); assay type: functional; procedure, shortened: as §2
Rattus norvegicus [34] = test: Effect evaluated in vivo on 5-HTP accumulation in NE-rich hemispheres at a 0.20 dose uM/kg(sc); assay type: functional; procedure, shortened: as §3
Rattus norvegicus [35] = test: Effect evaluated in vivo on 5-HTP accumulation in NE-rich hemispheres at a 0.80 dose uM/kg(sc); assay type: functional; procedure, shortened: as §3
Rattus norvegicus [36] = test: Effect evaluated in vivo on 5-HTP accumulation in corpus striatum at a dose 50 umol/kg (s.c.); assay type: functional; procedure, shortened: as §3
Rattus norvegicus [37] = test: Effect evaluated in vivo on 5-HTP accumulation in limbic system at a dose 0.20 umol/kg (s.c.); assay type: functional; procedure, shortened: as §3
Rattus norvegicus [38] = test: Effect evaluated in vivo on 5-HTP accumulation in limbic system at a dose 0.80 umol/kg (s.c.); assay type: functional; procedure, shortened: as §2
Rattus norvegicus [39] = test: Effect evaluated in vivo on 5-HTP accumulation in NE-rich hemispheres after perioral administration; assay type: functional; procedure, shortened: as §3
Rattus norvegicus [40] = test: Effect evaluated in vivo on 5-HTP accumulation in NE-rich hemispheres after subcutaneous administration; assay type: functional; conditions: sc; procedure, shortened: as §3
Rattus norvegicus [41] = test: Effect evaluated in vivo on 5-HTP accumulation in corpus striatum at a dose 0.20 umol/kg (s.c.); assay type: functional; procedure, shortened: as §3
Rattus norvegicus [42] = test: Effect evaluated in vivo on 5-HTP accumulation in corpus striatum at a dose 0.80 umol/kg (s.c.); assay type: functional; procedure, shortened: as §3

| Compound | IC50 [1] [nM] | IC50 (D(2) dopamine receptor) [nM] | Control (Rattus norvegicus [2]) [%] | Control (Rattus norvegicus [3]) [%] | Control (Rattus norvegicus [4]) [%] | Control (Rattus norvegicus [8]) [%] | Control (Rattus norvegicus [10]) [%] | Control (Rattus norvegicus [11]) [%] | Control (Rattus norvegicus [12]) [%] | ED50 (Rattus norvegicus [13]) [µmol/kg] | ED50 (Rattus norvegicus [14]) [µmol/kg] | ED50 (Rattus norvegicus [15]) [µmol/kg] | Control (Rattus norvegicus [19]) [%] | Control (Rattus norvegicus [20]) [%] | Control (Rattus norvegicus [25]) [%] | Control (Rattus norvegicus [27]) [%] | ED50 (Rattus norvegicus [28]) [µmol/kg] | Control (Rattus norvegicus [30]) [%] | Locomotor activity (Rattus norvegicus [31]) | Locomotor activity (Rattus norvegicus [32]) | further results |
| --- | --- | --- | --- | --- | --- | --- | --- | --- | --- | --- | --- | --- | --- | --- | --- | --- | --- | --- | --- | --- | --- |
| COc1cccc2c1CCN(CC1CC1)CC2 | 120 | 7600 | 70 | 67 | 48 | 77 | 59 | 68 | 48 | 7 | 5.5 | 1.7 | 101 | 83 | 77 | 43 | 2.5 | 102 | 31 | 107 | Control (Rattus norvegicus [5]): 42%; Control (Rattus norvegicus [6]): 95%; Control (Rattus norvegicus [7]): 102%; Control (Rattus norvegicus [9]): 60%; ED50 (Rattus norvegicus [16]): 6.5 µmol/kg; ED50 (Rattus norvegicus [17]): 4 µmol/kg; Control (Rattus norvegicus [18]): 84%; Control (Rattus norvegicus [21]): 56%; Control (Rattus norvegicus [22]): 89%; Control (Rattus norvegicus [23]): 85%; Control (Rattus norvegicus [24]): 75%; Control (Rattus norvegicus [26]): 50%; Control (Rattus norvegicus [29]): 88% |
| CCCN1CCc2c(Br)ccc(OC)c2CC1 | 28 | 680 | 90 | 69 | 48 | 77 | 96 | 71 | 50 | 14 | 13 | 2.7 | 88 | 76 | 83 | 43 | 3.2 | 112 | 21 | 108 | Control (Rattus norvegicus [33]): 48%; Control (Rattus norvegicus [34]): 102%; Control (Rattus norvegicus [35]): 111%; Control (Rattus norvegicus [36]): 50%; Control (Rattus norvegicus [37]): 108%; Control (Rattus norvegicus [38]): 118%; ED50 (Rattus norvegicus [39]): 21 µmol/kg; ED50 (Rattus norvegicus [40]): 5 µmol/kg; Control (Rattus norvegicus [41]): 117%; Control (Rattus norvegicus [42]): 130% |

— ChEMBL document CHEMBL1125331, “6-Hydroxy-3-n-propyl-2,3,4,5-tetrahydro-1H-3-benzazepine and analogs: new centrally acting 5-HT1A receptor agonists” (J Med Chem, 1992)
